15 compounds from PubChem BioAssay can be followed below.

Assay [1] can be described thus: Her2 expression decrease, cell viability multiplex – SKBR3 breast tumor cells, AlphaScreen, ATP viability, primary screen (AID 461;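 active = Her2 level under about 52% in both replicate screens, with viability over 70% of control, limit read from the data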;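 for Her2 level: lower value means less Her2 protein in the cells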;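 for viability: percent of carrier control wells set as 100% viability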). As to conditions: SKBR3 Her2 protein level, 18-24 h, measured here: SKBR3 viability, ATP luminescence, at 10 µM.
Assay [2] concerns the target Receptor tyrosine-protein kinase erbB-2 (Homo sapiens) (UniProt P04626). The description is as above. As to conditions: 18-24 h, at 10 µM, stronger effect = lower value.
Assay [3] in a line: reduced viability of SK-BR-3 breast cancer cells – cell-based, 24 h, human, pilot screen (AID 572;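 active = viability at or below 10% of carrier control in both of two separate runs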;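 note: compound exposure lasted between 18 and 24 h rather than exactly 24 h; 100% = carrier-treated control wells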). The settings on record: SK-BR-3 viability, CellTiter-Glo luminescence, at 10 µM, stronger effect = lower value. (In general: ATP-based viability assays read luminescence as a measure of living cells.)
A short description of assay [4]: HUVEC growth inhibition – cell-based, human, primary screen (AID 575;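 active = viability at or below 30% in both replicate assays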;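 note: 100% = median of untreated cell wells with 0.1% DMSO on each plate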). The settings on record: HUVEC proliferation, CellTiter-Glo luminescence, 72 h; at 10 µM; stronger effect = lower value. The method in brief: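 Assay system: primary human umbilical vein endothelial cells / Buffer or medium: endothelial basal medium with 2% FBS plus growth supplements / Compound dosing: one dose, 10 µM final, 0.1% DMSO / Timing: 72 h treatment at 37 °C / Signal: CTG luminescence / Benchmarks: 32 DMSO-only cell-control wells (high), 32 MePR drug-control wells (low) per plate / Plate: collagen-coated 384-well format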

Assay [5] can be described thus: H69AR cell proliferation blockers – human, duplicate replicates, primary screen (AID 580;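 active = viability at or under a set limit in both replicates, limit being median viability minus 3 SD, cut at about 48% in these data, passing the limit was not always enough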;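 note: 100% = mean luminescence of untreated wells and 0% = no signal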). As to conditions: H69AR lung tumor cells viability, ATP luminescence, 72 h; at 10 µM; stronger effect = lower value.
The nature of assay [6]: MRP1 drug-resistance reversers in H69AR cells – cell-based, doxorubicin co-treatment, pilot screen (AID 601;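 active = viability loss from added drug above about 55%, and viability with drug at most 40%, in both replicates, limit read from the data, passing the limit was not always enough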). As to conditions: CellTiter-Glo, 72 h, at 10 µM; for differential viability (reversal): stronger effect = higher value.
A short description of assay [7]: yeast transport mutant growth inhibition pilot in 384-well plates, post-Golgi transport modulator project (AID 636; in the data active = inhibition above about 31%). The settings on record: absorbance 615 nm, about 18 h, stronger effect = higher value.
Assay [8] is described as follows: growth suppression of yeast trafficking mutant, preliminary HTS, modulators of trafficking downstream of Golgi apparatus project, 1536-format plate, OD 615 nm (AID 637). The settings on record: yeast transport mutant growth, absorbance 615 nm, 18 h; stronger effect = higher value.
[9] abbreviates: H69AR cells + 2 uM doxorubicin, measured here: viability with 2 uM doxorubicin, stronger effect = lower value.
Setting [10] is: H69AR cells, compound alone cytotoxicity.

Active and inactive are the calls of the source. Cut-off read from the data, not from the text of the source, unless noted: active = inhibition above about 30%; inactive = the rest.

Receptor tyrosine-protein kinase erbB-2 (Homo sapiens), sequence (P04626 whole entry, looked up): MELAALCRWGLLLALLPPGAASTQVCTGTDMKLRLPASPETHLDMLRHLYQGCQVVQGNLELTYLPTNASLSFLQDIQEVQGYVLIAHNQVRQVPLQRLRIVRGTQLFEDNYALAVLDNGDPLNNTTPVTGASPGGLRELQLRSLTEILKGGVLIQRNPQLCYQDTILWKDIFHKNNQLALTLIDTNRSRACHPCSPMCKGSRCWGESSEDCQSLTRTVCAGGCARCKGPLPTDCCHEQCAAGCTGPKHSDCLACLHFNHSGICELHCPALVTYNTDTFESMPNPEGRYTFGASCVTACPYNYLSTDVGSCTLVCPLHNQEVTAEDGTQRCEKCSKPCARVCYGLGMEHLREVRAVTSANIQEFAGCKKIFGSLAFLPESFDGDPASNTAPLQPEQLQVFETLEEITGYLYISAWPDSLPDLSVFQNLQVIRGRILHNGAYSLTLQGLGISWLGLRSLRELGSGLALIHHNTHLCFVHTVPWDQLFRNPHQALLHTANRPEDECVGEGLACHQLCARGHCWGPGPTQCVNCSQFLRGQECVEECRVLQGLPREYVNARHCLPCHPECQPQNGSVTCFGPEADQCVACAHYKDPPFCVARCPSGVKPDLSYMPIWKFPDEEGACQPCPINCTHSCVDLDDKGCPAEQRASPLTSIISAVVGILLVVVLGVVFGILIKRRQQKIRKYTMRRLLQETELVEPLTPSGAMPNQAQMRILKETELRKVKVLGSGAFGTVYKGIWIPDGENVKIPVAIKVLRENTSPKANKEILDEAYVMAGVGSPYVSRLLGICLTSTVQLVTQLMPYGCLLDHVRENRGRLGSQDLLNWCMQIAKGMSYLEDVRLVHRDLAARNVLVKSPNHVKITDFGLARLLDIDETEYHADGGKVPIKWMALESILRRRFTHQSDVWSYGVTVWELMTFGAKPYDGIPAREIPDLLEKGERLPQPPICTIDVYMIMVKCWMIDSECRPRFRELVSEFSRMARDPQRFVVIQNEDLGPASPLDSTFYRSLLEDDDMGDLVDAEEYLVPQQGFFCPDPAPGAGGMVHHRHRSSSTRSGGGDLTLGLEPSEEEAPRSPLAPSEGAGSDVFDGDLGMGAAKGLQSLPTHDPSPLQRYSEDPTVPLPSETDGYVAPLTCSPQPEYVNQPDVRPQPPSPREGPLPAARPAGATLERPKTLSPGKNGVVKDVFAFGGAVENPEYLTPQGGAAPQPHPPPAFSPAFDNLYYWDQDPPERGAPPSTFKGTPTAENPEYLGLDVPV

A word on the viability: it is a read-out of living cells in per cent, often relative to untreated cells. What is called inhibition is the drop in the measured response relative to a control, in per cent. For `CN(C)c1nc(N)nc(-c2nc3ccccc3s2)n1`, the viability in assay [1] is 73%; in assay [3], 73% (inactive); in assay [4] it was 85.1% (inactive); in assay [5], 91.7% (inactive); in assay [6] (setting [9]), 85.3%; in assay [6] (setting [10]) it was 91.7%. Besides, the Her2 level in assay [2] was 89% (inactive). In assay [6] (H69AR cells + 2 uM doxorubicin), the differential viability (reversal) is 6.39% (inactive). Also, the inhibition in assay [7] is -6.62% (inactive); in assay [8], -1.64% (inactive).
As to `COc1ccc(C)cc1NS(=O)(=O)c1ccc(NS(=O)(=O)c2ccc(NC(C)=O)cc2)cc1`, the viability in assay [1] is 128%; in assay [3], 128% (inactive); in assay [4], 94.9% (inactive); in assay [5], 93.5% (inactive); in assay [6] (setting [9]), 88.9%; in assay [6] (setting [10]), 93.5%. Moreover, the Her2 level in assay [2] was 104% (inactive). Moreover, in assay [6] (H69AR cells + 2 uM doxorubicin), the differential viability (reversal) was 4.67% (inactive). The inhibition in assay [7] is -6.67% (inactive); in assay [8], 1.29% (inactive).
`NC(=O)CSc1nnc(-c2cc3ccccc3o2)n1Cc1ccccc1`: the viability in assay [1] is 92.5%; in assay [3] it was 92.5% (inactive); in assay [4], 104% (inactive); in assay [5] it was 90.3% (inactive); in assay [6] (setting [9]), 91.8%; in assay [6] (setting [10]) it was 90.3%. The Her2 level in assay [2] is 81.5% (inactive). Further, the differential viability (reversal) in assay [6] (H69AR cells + 2 uM doxorubicin) was -1.59% (inactive). In addition, the inhibition is -6.05% (inactive) in assay [7] and 0.67% (inactive) in assay [8].
As to `OCc1nc2ccccc2n1CC(O)Cn1ccc2ccccc21` (stereo not given), the viability in assay [1] is 97.5%; in assay [3] it was 97.5% (inactive); in assay [4], 69.6% (inactive); in assay [5], 85.2% (inactive); in assay [6] (setting [9]) it was 101%; in assay [6] (setting [10]), 85.2%. For the same compound, the Her2 level in assay [2] is 116% (inactive). In addition, in assay [6] (H69AR cells + 2 uM doxorubicin), the differential viability (reversal) was -15.4% (inactive). Also, the inhibition in assay [7] was -1.97% (inactive); in assay [8], 8.36% (inactive).
Consider `NC(=O)c1c(-c2ccccc2)oc2ccc(O)cc12`, for which the viability was 121% in assay [1]; 121% (inactive) in assay [3]; 96.2% (inactive) in assay [4]; 90.4% (inactive) in assay [5]; 77% in assay [6] (setting [9]); 90.4% in assay [6] (setting [10]). For the same compound, in assay [2], the Her2 level was 88% (inactive). In assay [6] (H69AR cells + 2 uM doxorubicin), the differential viability (reversal) is 13.4% (inactive). Besides, the inhibition in assay [7] is 1.18% (inactive); in assay [8] it was -9.82% (inactive).
As to `O=c1c(F)cn(C2CCCO2)c(=O)n1Cc1c(F)cccc1Cl` (stereo not given), the viability is 94.5% in assay [1]; 94.5% (inactive) in assay [3]; 92.8% (inactive) in assay [4]; 91.1% (inactive) in assay [5]; 93.2% in assay [6] (setting [9]); 91.1% in assay [6] (setting [10]). In assay [2], the Her2 level is 94% (inactive). Also, the differential viability (reversal) in assay [6] (H69AR cells + 2 uM doxorubicin) is -2.1% (inactive). For the same compound, the inhibition in assay [7] was -0.13% (inactive); in assay [8], -8.39% (inactive).
`COc1cc(NS(=O)(=O)N2CCCC2)cc(OC)c1OC`: the viability in assay [1] is 83.5%; in assay [3], 83.5% (inactive); in assay [4] it was 94.8% (inactive); in assay [5], 92.2% (inactive); in assay [6] (setting [9]), 83.8%; in assay [6] (setting [10]), 92.2%. Further, in assay [2], the Her2 level was 95.5% (inactive). The differential viability (reversal) in assay [6] (H69AR cells + 2 uM doxorubicin) was 8.42% (inactive). For the same compound, the values for the inhibition in assay [7] and in assay [8] were -7.57% (inactive) and -2.95% (inactive), respectively.
As for `CCOc1ccc2c(c1)sc1nc(C(=O)OC)cc(=O)n12`, the viability in assay [1] is 94%; in assay [3], 94% (inactive); in assay [4] it was 104% (inactive); in assay [5], 84.8% (inactive); in assay [6] (setting [9]) it was 85.4%; in assay [6] (setting [10]), 84.8%. Also, the Her2 level in assay [2] was 84% (inactive). In addition, in assay [6] (H69AR cells + 2 uM doxorubicin), the differential viability (reversal) is -0.545% (inactive). The inhibition in assay [7] was -6.49% (inactive); in assay [8], -6% (inactive).
Consider `O=C(CN1C(=O)C2C3C=CC(C3)C2C1=O)NCc1ccc2c(c1)OCO2` (stereo not given), for which the viability in assay [1] was 102%; in assay [3], 102% (inactive); in assay [4], 97.9% (inactive); in assay [5] it was 98.2% (inactive); in assay [6] (setting [9]), 90.1%; in assay [6] (setting [10]), 98.2%. Besides, the Her2 level in assay [2] was 109% (inactive). In addition, the differential viability (reversal) in assay [6] (H69AR cells + 2 uM doxorubicin) was 8.13% (inactive). Besides, the inhibition in assay [7] was -1.43% (inactive); in assay [8], -7.78% (inactive).
Turning to `COCCNC(=O)C(c1cccc(OC)c1)N(Cc1cccs1)C(=O)Cn1nnc2ccccc21` (stereo not given), the viability in assay [1] was 110%; in assay [3] it was 110% (inactive); in assay [4], 105% (inactive); in assay [5] it was 99.2% (inactive); in assay [6] (setting [9]), 94.5%; in assay [6] (setting [10]), 99.2%. Also, the Her2 level in assay [2] was 82% (inactive). Besides, the differential viability (reversal) in assay [6] (H69AR cells + 2 uM doxorubicin) is 4.64% (inactive). In addition, the inhibition is -3.6% (inactive) in assay [7] and 1.48% (inactive) in assay [8].
With `COc1ccc(C(=O)Nc2ccc(S(=O)(=O)NC(C)=O)cc2)cc1`, the viability in assay [1] is 120%; in assay [3] it was 120% (inactive); in assay [4], 96.5% (inactive); in assay [5], 93.1% (inactive); in assay [6] (setting [9]), 98.8%; in assay [6] (setting [10]), 93.1%. Moreover, the Her2 level in assay [2] is 100% (inactive). Also, in assay [6] (H69AR cells + 2 uM doxorubicin), the differential viability (reversal) is -5.71% (inactive). The inhibition in assay [7] is -4.13% (inactive); in assay [8] it was -2.26% (inactive).
Take `COc1ccccc1NC(=O)CSc1nnnn1-c1ccc2c(c1)OCO2`: the viability in assay [1] was 92%; in assay [3], 92% (inactive); in assay [4], 98.7% (inactive); in assay [5] it was 90.9% (inactive); in assay [6] (setting [9]), 75.8%; in assay [6] (setting [10]) it was 90.9%. In assay [2], the Her2 level is 84% (inactive). Also, in assay [6] (H69AR cells + 2 uM doxorubicin), the differential viability (reversal) is 15.1% (inactive). For the same compound, the inhibition was -4.11% (inactive) in assay [7] and 0% (inactive) in assay [8].
As to `COC(=O)[C@H](C)NC(=O)Nc1cc(OC)ccc1OC`, the viability in assay [1] is 121%; in assay [3] it was 121% (inactive); in assay [4] it was 61.1% (inactive); in assay [5], 75.1% (inactive); in assay [6] (setting [9]) it was 50.1%; in assay [6] (setting [10]), 75.1%. Besides, the Her2 level in assay [2] is 81.5% (inactive). For the same compound, in assay [6] (H69AR cells + 2 uM doxorubicin), the differential viability (reversal) is 25% (inactive). The inhibition in assay [7] was -2.34% (inactive); in assay [8], -0.48% (inactive).
On to `Cc1cc(C(=O)N2CCN(C/C=C/c3ccccc3)CC2)no1`, for which the viability in assay [1] is 92.5%; in assay [3], 92.5% (inactive); in assay [4], 93.8% (inactive); in assay [5] it was 93.2% (inactive); in assay [6] (setting [9]), 92.5%; in assay [6] (setting [10]), 93.2%. Moreover, the Her2 level in assay [2] is 97.5% (inactive). Besides, the differential viability (reversal) in assay [6] (H69AR cells + 2 uM doxorubicin) was 0.745% (inactive). The inhibition is -4.05% (inactive) in assay [7] and 2.62% (inactive) in assay [8].
For `CCSc1nnc(NC(=O)C(CC)(C(F)(F)F)C(F)(F)F)s1`, the viability was 79.5% in assay [1]; 79.5% (inactive) in assay [3]; 68.9% (inactive) in assay [4]; 74% (inactive) in assay [5]; 73.4% in assay [6] (setting [9]); 74% in assay [6] (setting [10]). In addition, the Her2 level in assay [2] was 120% (inactive). Further, in assay [6] (H69AR cells + 2 uM doxorubicin), the differential viability (reversal) was 0.58% (inactive). In addition, the inhibition in assay [7] is 0.41% (inactive); in assay [8], 33.3% (active).
